In experiment [1] the test system is RAW264.7. Briefly: Inhibitory activity against nitric oxide production in lipopolysaccharide-activated mouse macrophage RAW264.7 cells. The class given is functional, cell-based. The procedure, abridged: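 RAW264.7 cells in phenol-red-free DMEM with 10% FBS were plated at 8×10⁵ cells/mL and grown 24 h. The medium was then renewed, and cells were exposed to LPS with or without test sample for 20 h. Nitrite in the medium, taken as the NO indicator, was measured in triplicate with Griess reagent (0.1% naphthylethylenediamine, 1% sulfanilamide, 5% H₃PO₄). Inhibition was calculated as % of the vehicle-treated control, and IC₅₀ was taken from dose-response curves.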

Experiment [2] deals with RAW264.7. The experiment is described as follows: Inhibitory activity of the compound against nitric oxide production in lipopolysaccharide-activated mouse macrophage RAW264.7 cells.

Structures are written as SMILES.

For `COc1cc(/C=C\c2ccsc2)cc(OC)c1OC`, the IC50 with RAW264.7 [1] was 5.6 µM.

`COc1ccc(/C=C/c2cccs2)cc1` displayed an IC50 in the experiment with RAW264.7 [1] above 50 µM. Regarding `COc1cc(/C=C/c2ccco2)cc(OC)c1OC`, it took 5.9 µM to reach half-maximal inhibition in the experiment on RAW264.7 [1] (IC50). Same read-out and setting: under `COc1cc(/C=C\c2cccs2)cc(OC)c1` stands above 50 µM. Compound `COc1cc(/C=C/c2ccsc2)cc(OC)c1OC` returned an IC50 with RAW264.7 [2] of 7.8 µM. In the experiment with RAW264.7 [1], `COc1cc(/C=C/c2cccs2)cc(OC)c1OC` showed an IC50 of 5.3 µM. The same measure, in the same setting: to `COc1cc(/C=C\c2ccoc2)cc(OC)c1OC` belongs 6.6 µM; to `COc1ccc(/C=C\c2cccs2)cc1`, above 50 µM. Still for that read-out and setting: under `COc1cc(/C=C/c2cccs2)cc(OC)c1` stands above 50 µM. On the same count and under the same terms, under `COc1cc(/C=C/c2ccoc2)cc(OC)c1OC` stands 9.5 µM; under `Oc1ccc(/C=C/c2cc(O)cc(O)c2)cc1` [RESVERATROL], 15.9 µM.

In general, IC50 refers to the concentration that inhibits the measured activity by half. Low readings indicate inhibition by little substance, high ones a need for much substance.

Values taken from ChEMBL document CHEMBL1146632, “Styrylheterocycles: a novel class of inhibitors on lipopolysaccharide-Induced nitric oxide production” (Bioorg Med Chem Lett, 2003).
